Source: ChEMBL document CHEMBL1157854, “In-vivo analgesic and anti-inflammatory activities of newly synthesized benzimidazole derivatives” (2010)

Assays:
[1] = system: Rattus norvegicus; assay: Antiinflammatory activity in albino rat assessed as inhibition of carrageenan-induced paw oedema at 100 mg/kg, po measured after 120 mins of carrageenan challenge relative to control; type: functional; settings: 2 h
Method in brief: (§1)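 Rat hind paw oedema induced by 0.1 mL 1% carrageenan injected subplantar into the right hind paw. Paw volume measured plethysmographically before carrageenan and at 30, 60, 120 and 180 min after. Percent oedema inhibition calculated versus a saline control group. Six animals per group, mean ± SE; one-way ANOVA with Tukey–Kramer test, p < 0.01.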

[2] = system: Rattus norvegicus; assay: Antiinflammatory activity in albino rat assessed as inhibition of carrageenan-induced paw oedema at 100 mg/kg, po measured after 60 mins of carrageenan challenge relative to control; type: functional; settings: 1 h; method in brief: as §1
[3] = system: Mus musculus; assay: Analgesic activity in Swiss albino mouse assessed as protection against acetic acid-induced writhing at 100 mg/kg, po administered 1 hr prior to acetic acid challenge relative to control measured after 3 hrs; type: functional
Method in brief: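 Swiss albino mice (20–25 g), six per group. Baseline writhes counted over 20 min starting 5 min after ip 0.6% acetic acid (10 ml/kg); the same mice were dosed orally the next day, 1 h before acetic acid, and writhes counted again. Protection = (1 − […]) × 100. Mean ± SE; one-way ANOVA with Tukey–Kramer test, p < 0.01.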

[4] = system: Rattus norvegicus; assay: Antiinflammatory activity in albino rat assessed as inhibition of carrageenan-induced paw oedema at 100 mg/kg, po measured after 30 mins of carrageenan challenge relative to control; type: functional; settings: 0.5 h; method in brief: as §1
[5] = system: Rattus norvegicus; assay: Antiinflammatory activity in albino rat assessed as inhibition of carrageenan-induced paw oedema at 100 mg/kg, po measured after 180 mins of carrageenan challenge relative to control; type: functional; settings: 3 h; method in brief: as §1
[6] = organism: Rattus norvegicus; assay: animal or person; settings: albino, po, 1 h, read-out: INH
[7] = organism: Rattus norvegicus; assay: animal or person; settings: albino, po, 3 h, read-out: INH
[8] = organism: Rattus norvegicus; assay: animal or person; settings: albino, po, 2 h, read-out: INH
[9] = organism: Rattus norvegicus; assay: animal or person; settings: albino, po, 0.5 h, read-out: INH

Structure (SMILES) | inhibition in vivo at 100 mg/kg [1] | inhibition in vivo at 100 mg/kg [2] | Activity [3] | inhibition in vivo at 100 mg/kg [4] | inhibition in vivo at 100 mg/kg [5] | inhibition in vivo at 50 mg/kg [6] | inhibition in vivo at 50 mg/kg [7] | inhibition in vivo at 50 mg/kg [8] | inhibition in vivo at 50 mg/kg [9]
Clc1cccc(NCc2nc3ccc(Br)cc3[nH]2)c1 | 17.6% | 26.6% | 89% | 7.6% | 16.6% | – | – | – | –
O=[N+]([O-])c1ccc2nc(CNc3ccc(Br)cc3)[nH]c2c1 | 23.5% | 20% | 79% | 15.3% | 22.2% | – | – | – | –
Brc1ccc(NCc2nc3ccc(Br)cc3[nH]2)cc1 | 23.5% | 20% | 85.66% | – | 16.6% | – | – | – | –
c1ccc(NCc2nc3ccccc3[nH]2)cc1 | 41.1% | 26.6% | 72.33% | 7.6% | 38.8% | – | – | – | –
COc1ccc(NCc2nc3ccccc3[nH]2)cc1 | 29.4% | 26.6% | 83.33% | 7.6% | 33.3% | – | – | – | –
Clc1ccccc1NCc1nc2ccc(Br)cc2[nH]1 | 23.5% | 20% | 80% | – | 22.2% | – | – | – | –
Clc1cccc(NCc2nc3ccccc3[nH]2)c1 | 41.1% | 26.6% | 81.33% | 15.3% | 44.4% | – | – | – | –
Cc1ccc(NCc2nc3ccc(Br)cc3[nH]2)cc1 | 23.5% | 20% | 88% | 7.6% | 16.6% | – | – | – | –
Brc1ccc2nc(CNc3ccccc3)[nH]c2c1 | 29.4% | 26.6% | 80% | 7.6% | 22.2% | – | – | – | –
CS(=O)(=O)Nc1ccc([N+](=O)[O-])cc1Oc1ccccc1 [NIMESULIDE] | – | – | – | – | – | 26.6% | 44.4% | 41.1% | 15.3%
COc1ccc(NCc2nc3ccc(Br)cc3[nH]2)cc1 | 17.6% | 13.3% | 83.33% | – | 12.5% | – | – | – | –
